# System: not listed separately
# Assay: Toxicity in human A549 cells assessed as reduction in cell viability incubated for 24 hrs by resazurin dye based assay
# Details: not given
# Summary of the method: (§1)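 Toxicity tested in the nucleated lines A549 and BEAS-2B to give EC50 values. Selectivity index is EC50 against the mammalian line divided by the MIC against a given fungal strain.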
row,Compound,EC50 at 24 h
1,CCCCCC(O)(Cn1cncn1)c1ccccc1Cl (configuration not stated),> 31.3 µg/mL

# System: Candida albicans
# Assay: Antifungal activity against ITC and FLC-resistant Candida albicans ATCC MYA-1003 incubated for 48 hrs by modified CLSI M27-A3 protocol based method
# Format: functional
# Details: ATCC MYA-1003, 48 h
# Summary of the method: (§2)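 Because these Candida strains show trailing growth, MIC-2 was read, meaning 50% growth inhibition. Caspofungin and voriconazole were tested here; other controls came from earlier work.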
row,Compound,MIC50
1,CCCCCC(O)(Cn1cncn1)c1ccccc1Cl (configuration not stated),26.5 µM

# System: not listed separately
# Assay: Selectivity index, ratio of EC50 for toxicity in human BEAS2B cells to MIC50 for antifungal activity against ITC and FLC-resistant Candida albicans ATCC 1237
# Format: cell-based
# Details: BEAS-2B cells, read-out: Selectivity Index
# Summary of the method: (§3)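 Selectivity index is the EC50 against the mammalian line (A549 or BEAS-2B) divided by the MIC against the given fungal strain.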
row,Compound,selectivity ratio
1,CCCCCC(O)(Cn1cncn1)c1ccccc1Cl (configuration not stated),32

# System: not listed separately
# Assay: Hemolytic activity in mouse erythrocytes assessed as hemolysis level at 31.3 ug/ml incubated for 1 hr at 37 degC
# Format: ADME, cell-based, Erythrocyte
# Details: read-out: Activity
# Summary of the method: (§4)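 Mouse erythrocytes incubated 1 h at 37 °C with test agents over 1.95 to 125 µg/mL. Percent lysis is read for each concentration.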
row,Compound,"hemolysis at 1 h, 31.3 ug/ml"
1,CCCCCC(O)(Cn1cncn1)c1ccccc1Cl (configuration not stated),0%

# System: Nakaseomyces glabratus
# Assay: Antifungal activity against Candida glabrata ATCC 2001 incubated for 48 hrs by modified CLSI M27-A3 protocol based method
# Format: functional
# Details: ATCC 2001, 48 h
row,Compound,MIC50
1,CCCCCC(O)(Cn1cncn1)c1ccccc1Cl (configuration not stated),3.3 µM

# System: not listed separately
# Assay: Selectivity index, ratio of EC50 for toxicity in human BEAS2B cells to MIC50 for antifungal activity against ITC and FLC-susceptible Candida albicans ATCC MYA-2310
# Format: cell-based
# Details: BEAS-2B cells, read-out: Selectivity Index
# Summary of the method: (§5)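 Ratio of the compound's EC50 against BEAS-2B cells to its MIC against the named C. albicans strain. […] For C. albicans strains other than ATCC 10231, trailing growth meant MIC-2 was taken, meaning 50% growth inhibition.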
row,Compound,selectivity ratio
1,CCCCCC(O)(Cn1cncn1)c1ccccc1Cl (configuration not stated),32

# System: not listed separately
# Assay: Selectivity index, ratio of EC50 for toxicity in human BEAS2B cells to MIC50 for antifungal activity against ITC and FLC-resistant Candida albicans ATCC MYA-1003
# Format: cell-based
# Details: BEAS-2B cells, read-out: Selectivity Index
# Summary of the method: as §3
row,Compound,selectivity ratio
1,CCCCCC(O)(Cn1cncn1)c1ccccc1Cl (configuration not stated),4

# System: Candida parapsilosis
# Assay: Antifungal activity against Candida parapsilosis ATCC 22019 incubated for 48 hrs by modified CLSI M27-A3 protocol based method
# Format: functional
# Details: Lodderomyces parapsilosis, ATCC 22019, 48 h; read-out: MIC100
# Summary of the method: (§6)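 For C. albicans ATCC 10231, C. krusei ATCC 6258 and C. parapsilosis ATCC 22019, MIC-0 was read, meaning complete growth inhibition. For azole controls, MIC-2 (50% growth inhibition) was reported instead. Caspofungin and voriconazole were tested here; other controls came from earlier work.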
row,Compound,MIC
1,CCCCCC(O)(Cn1cncn1)c1ccccc1Cl (configuration not stated),0.41 µM

# System: not listed separately
# Assay: Selectivity index, ratio of EC50 for toxicity in human A549 cells to MIC50 for antifungal activity against ITC and FLC-resistant Candida albicans ATCC MYA-90819
# Format: cell-based
# Details: read-out: Selectivity Index
# Summary of the method: as §3
row,Compound,selectivity ratio
1,CCCCCC(O)(Cn1cncn1)c1ccccc1Cl (configuration not stated),65

# System: not listed separately
# Assay: Selectivity index, ratio of EC50 for toxicity in human BEAS2B cells to MIC50 for antifungal activity against ITC and FLC-susceptible Candida albicans ATCC MYA-2876
# Format: cell-based
# Details: BEAS-2B cells, read-out: Selectivity Index
# Summary of the method: as §5
row,Compound,selectivity ratio
1,CCCCCC(O)(Cn1cncn1)c1ccccc1Cl (configuration not stated),32

# System: not listed separately
# Assay: Hemolytic activity in mouse erythrocytes assessed as hemolysis level at 1.95 ug/ml incubated for 1 hr at 37 degC
# Format: ADME, cell-based, Erythrocyte
# Details: read-out: Activity
# Summary of the method: as §4
row,Compound,"hemolysis at 1 h, 1.95 ug/ml"
1,CCCCCC(O)(Cn1cncn1)c1ccccc1Cl (configuration not stated),0%

# System: not listed separately
# Assay: in vitro
# Details: mouse, mouse erythrocytes
row,Compound,"hemolysis at 1 h, 62.5 ug/ml"
1,CCCCCC(O)(Cn1cncn1)c1ccccc1Cl (configuration not stated),0%

# System: Candida albicans
# Assay: Antifungal activity against ITC and FLC-susceptible Candida albicans ATCC MYA-2310 incubated for 48 hrs by modified CLSI M27-A3 protocol based method
# Format: functional
# Details: ATCC MYA-2310, 48 h
row,Compound,MIC50
1,CCCCCC(O)(Cn1cncn1)c1ccccc1Cl (configuration not stated),3.3 µM

# System: Aspergillus nidulans
# Assay: Antifungal activity against Aspergillus nidulans ATCC 38163 incubated for 48 hrs by CLSI M38-A2 protocol based method
# Format: functional
# Details: ATCC 38163, 48 h, read-out: MIC100
row,Compound,MIC
1,CCCCCC(O)(Cn1cncn1)c1ccccc1Cl (configuration not stated),3.3 µM

# System: not listed separately
# Assay: Selectivity index, ratio of EC50 for toxicity in human A549 cells to MIC50 for antifungal activity against ITC and FLC-resistant Candida albicans ATCC MYA-1003
# Format: cell-based
# Details: read-out: Selectivity Index
# Summary of the method: as §3
row,Compound,selectivity ratio
1,CCCCCC(O)(Cn1cncn1)c1ccccc1Cl (configuration not stated),4

# System: not listed separately
# Assay: Selectivity index, ratio of EC50 for toxicity in human BEAS2B cells to MIC100 for antifungal activity against Candida albicans ATCC 10231
# Format: cell-based
# Details: BEAS-2B cells, read-out: Selectivity Index
# Summary of the method: as §3
row,Compound,selectivity ratio
1,CCCCCC(O)(Cn1cncn1)c1ccccc1Cl (configuration not stated),4

# System: not listed separately
# Assay: Selectivity index, ratio of EC50 for toxicity in human BEAS2B cells to MIC50 for antifungal activity against Candida glabrata ATCC 2001
# Format: cell-based
# Details: BEAS-2B cells, read-out: Selectivity Index
# Summary of the method: as §3
row,Compound,selectivity ratio
1,CCCCCC(O)(Cn1cncn1)c1ccccc1Cl (configuration not stated),32

# System: not listed separately
# Assay: Hemolytic activity in mouse erythrocytes assessed as hemolysis level at 3.9 ug/ml incubated for 1 hr at 37 degC
# Format: ADME, cell-based, Erythrocyte
# Details: read-out: Activity
# Summary of the method: as §4
row,Compound,"hemolysis at 1 h, 3.9 ug/ml"
1,CCCCCC(O)(Cn1cncn1)c1ccccc1Cl (configuration not stated),0%

# System: not listed separately
# Assay: Selectivity index, ratio of […] for toxicity in human A549 cells to MIC50 for antifungal activity against Aspergillus nidulans ATCC 38163
# Format: cell-based
# Details: read-out: Selectivity Index
row,Compound,selectivity ratio
1,CCCCCC(O)(Cn1cncn1)c1ccccc1Cl (configuration not stated),32

# System: Candida albicans
# Assay: Antifungal activity against ITC and FLC-susceptible Candida albicans ATCC MYA-2876 incubated for 48 hrs by modified CLSI M27-A3 protocol based method
# Format: functional
# Details: ATCC MYA-2876, 48 h
# Summary of the method: as §2
row,Compound,MIC50
1,CCCCCC(O)(Cn1cncn1)c1ccccc1Cl (configuration not stated),3.3 µM

# System: Candida albicans
# Assay: Antifungal activity against Candida albicans ATCC 64124 incubated for 48 hrs by modified CLSI M27-A3 protocol based method
# Format: functional
# Details: ATCC 64124, 48 h
row,Compound,MIC50
1,CCCCCC(O)(Cn1cncn1)c1ccccc1Cl (configuration not stated),> 106 µM

# System: not listed separately
# Assay: Hemolytic activity in mouse erythrocytes assessed as hemolysis level at 7.8 ug/ml incubated for 1 hr at 37 degC
# Format: ADME, cell-based, Erythrocyte
# Details: read-out: Activity
# Summary of the method: as §4
row,Compound,"hemolysis at 1 h, 7.8 ug/ml"
1,CCCCCC(O)(Cn1cncn1)c1ccccc1Cl (configuration not stated),0%

# System: not listed separately
# Assay: Selectivity index, ratio of […] for toxicity in human BEAS2B cells to MIC50 for antifungal activity against Aspergillus flavus ATCC MYA-3631
# Format: cell-based
# Details: BEAS-2B cells, read-out: Selectivity Index
row,Compound,selectivity ratio
1,CCCCCC(O)(Cn1cncn1)c1ccccc1Cl (configuration not stated),1

# System: not listed separately
# Assay: Selectivity index, ratio of EC50 for toxicity in human BEAS2B cells to MIC50 for antifungal activity against Candida albicans ATCC 64124
# Format: cell-based
# Details: BEAS-2B cells, read-out: Selectivity Index
# Summary of the method: as §3
row,Compound,selectivity ratio
1,CCCCCC(O)(Cn1cncn1)c1ccccc1Cl (configuration not stated),1

# System: not listed separately
# Assay: Selectivity index, ratio of EC50 for toxicity in human A549 cells to MIC for antifungal activity against Candida parapsilosis ATCC 22019
# Details: not given
row,Compound,selectivity ratio
1,CCCCCC(O)(Cn1cncn1)c1ccccc1Cl (configuration not stated),261

# System: not listed separately
# Assay: Selectivity index, ratio of EC50 for toxicity in human A549 cells to MIC50 for antifungal activity against ITC and FLC-resistant Candida albicans ATCC 1237
# Format: cell-based
# Details: read-out: Selectivity Index
# Summary of the method: as §3
row,Compound,selectivity ratio
1,CCCCCC(O)(Cn1cncn1)c1ccccc1Cl (configuration not stated),32

# System: not listed separately
# Assay: Selectivity index, ratio of EC50 for toxicity in human A549 cells to MIC50 for antifungal activity against Candida krusei ATCC 6258
# Details: not given
row,Compound,selectivity ratio
1,CCCCCC(O)(Cn1cncn1)c1ccccc1Cl (configuration not stated),32

# System: not listed separately
# Assay: Selectivity index, ratio of EC50 for toxicity in human A549 cells to MIC50 for antifungal activity against ITC and FLC-susceptible Candida albicans ATCC MYA-2876
# Format: cell-based
# Details: read-out: Selectivity Index
# Summary of the method: as §3
row,Compound,selectivity ratio
1,CCCCCC(O)(Cn1cncn1)c1ccccc1Cl (configuration not stated),32

# System: not listed separately
# Assay: Selectivity index, ratio of EC50 for toxicity in human BEAS2B cells to MIC50 for antifungal activity against Candida krusei ATCC 6258
# Details: BEAS-2B cells
row,Compound,selectivity ratio
1,CCCCCC(O)(Cn1cncn1)c1ccccc1Cl (configuration not stated),32

# System: not listed separately
# Assay: Toxicity in human BEAS2B cells assessed as reduction in cell viability incubated for 24 hrs by resazurin dye based assay
# Details: BEAS-2B cells
# Summary of the method: as §1
row,Compound,EC50 at 24 h
1,CCCCCC(O)(Cn1cncn1)c1ccccc1Cl (configuration not stated),> 31.3 µg/mL

# System: Pichia kudriavzevii
# Assay: Antifungal activity against Candida krusei ATCC 6258 incubated for 48 hrs by modified CLSI M27-A3 protocol based method
# Format: functional
# Details: ATCC 6258, 48 h, read-out: MIC100
# Summary of the method: as §6
row,Compound,MIC
1,CCCCCC(O)(Cn1cncn1)c1ccccc1Cl (configuration not stated),3.3 µM

# System: not listed separately
# Assay: Selectivity index, ratio of EC50 for toxicity in human A549 cells to MIC50 for antifungal activity against Candida albicans ATCC 64124
# Format: cell-based
# Details: read-out: Selectivity Index
# Summary of the method: as §3
row,Compound,selectivity ratio
1,CCCCCC(O)(Cn1cncn1)c1ccccc1Cl (configuration not stated),1
